Screening results: PubChem, The Scripps Research Institute Molecular Screening Center
Rows were chosen to be rich in hits. Some 4.5% of all compounds tested hit in one or more screens of this group.
GPR7 antagonist: blocks human GPR7 receptor signaling. 1.1% of 290,000 active. P48145. GPR7-expressing cells, fluorescence antagonist assay. inhibition, % at 4.4 µM. AID 1861; in the data active = inhibition above about 16%, passing the limit was not always enough;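 also: cells stimulated with the agonist NPW; 0% = agonist with vehicle and 100% = vehicle without agonist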
OX1R antag-1: antagonists of human orexin 1 receptor (OX1R); O43613; OX1R-expressing cells, FRET antagonist read-out; inhibition, % at 6.6 µM; 1.8% of 330,000 active; AID 485270; in the data active = inhibition mostly above about 38%, no sharp cut-off; inactive = mostly below about 40%;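 also: 0% = agonist challenge alone and 100% = reference antagonist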
Target sequence (O43613 whole entry, looked up): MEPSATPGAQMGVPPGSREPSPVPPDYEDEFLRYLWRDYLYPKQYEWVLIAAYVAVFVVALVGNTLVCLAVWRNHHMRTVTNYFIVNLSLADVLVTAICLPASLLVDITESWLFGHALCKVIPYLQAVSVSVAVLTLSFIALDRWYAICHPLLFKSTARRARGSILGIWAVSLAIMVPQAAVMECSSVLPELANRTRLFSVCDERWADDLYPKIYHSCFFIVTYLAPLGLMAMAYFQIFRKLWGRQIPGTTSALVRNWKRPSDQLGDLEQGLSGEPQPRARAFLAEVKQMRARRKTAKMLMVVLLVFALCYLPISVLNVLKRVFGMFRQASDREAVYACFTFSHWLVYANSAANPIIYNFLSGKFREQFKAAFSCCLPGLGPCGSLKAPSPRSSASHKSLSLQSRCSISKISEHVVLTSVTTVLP
CHO parental Ca: counter-screen for OX1R antagonists: effect in parental CHO cells | 0.63% of 330,000 active | inhibition, % at 5.6 µM | AID 463079 | parental CHO-K1, ATP-induced calcium, Fluo-8 fluorescence;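 active = inhibition above that plate's mean sample inhibition plus 3 SD, cut at about 26% in these data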;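 also: 0% = ATP-challenged DMSO wells and 100% = DMSO wells without ATP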
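Material – parental CHO cells · Reagent – ATP stimulus · Compound – single nominal dose of 5.6 µM per compound · Detection – Fluo-8 fluorescence · Read-out basis – percent inhibition of calcium signal · Controls – ATP-challenged DMSO wells low, unchallenged DMSO wells high · Repeats – no replicates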
TAAR1 agonist: human TAAR1 agonism; AID 624467; 0.99% of 360,000 active; Q96RJ0; CHO RD-HGA16 TAAR1, Fluo-8 calcium fluorescence; vehicle wells 0%, saturating PEA agonist 100%; activation, % at 3 µM;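 active = activation above the mean activation of all test compounds in the run plus 3 SD, cut at about 38% in these data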
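Signal – calcium-sensitive Fluo-8 signal, excitation 470-495, emission 515-575 nm · System – RD-HGA16 (CHO) cells co-expressing Gα16 and hTAAR1 · Incubation – 17-24 h seeding, 75 min 37 °C dye, 30 min RT · Compound dosing – 3 µM single concentration · Repeats – no replicates (n 1)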
TAAR1 antag: antagonists of human TAAR1 | 1.5% of 360,000 active | AID 624466 | inhibition, % at 3 µM | CHO RD-HGA16 TAAR1, Fluo-8 calcium fluorescence, antagonist;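 active = inhibition above a per-plate cutoff, the mean inhibition of test compounds on that plate plus 3 SD, cut at about 49% in these data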;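 also: 0% = DMSO plus EC80 beta-PEA response and 100% = DMSO alone without agonist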
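Material: RD-HGA16 CHO cells with stable hTAAR1 and Gα16; Dosing: single nominal final test compound concentration of 3 µM; Schedule: seeding 17-24 h prior, 75-min 37 °C, 30-min RT dye loading; Detection: kinetic Fluo-8 calcium fluorescence measurement; Measure: % inhibition from peak post-agonist over basal fluorescence ratio; Benchmarks: vehicle and agonist controls.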
OX1R antag-2: human HCRTR1 antagonism; O43613; CHO/OX1R cells, Fluo-8 calcium fluorescence, orexin A; inhibition, % at 5 µM; 0.43% of 330,000 active; AID 434989;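 active = inhibition above its plate's threshold, mean inhibition of all tested compounds on the plate plus 3 SD, cut at about 37% in these data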;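 also: 0% = orexin A challenge wells and 100% = SB-334867-A antagonist wells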
Numbers without * were called inactive; . = not tested or not shown.

SMILES	GPR7 antagonist	OX1R antag-1	CHO parental Ca	TAAR1 agonist	TAAR1 antag	OX1R antag-2
COc1ccccc1-n1c(C)cc(C=O)c1C	-2	27	-8	16	5	-10
Cc1ccc(-n2nc(C(=O)O)c(C)c(C#N)c2=O)cc1Cl	6	51*	-11	-1	-29	-27
COc1ccc(C#Cc2ccc3c(c2)c(=O)c2ccccc2n3C)cc1	-7	13	-13	6	-1	-16
COCC(=O)Nc1cc(C(=O)NCCc2ccccc2)ccc1Cl	2	12	-11	2	6	-5
Cc1cc(C(=O)N/N=C/c2ccc(O)c([N+](=O)[O-])c2)n[nH]1	-3	60*	1	1	-10	-9
COc1ccc(NC(=O)CN(C)C(=O)CN2C(=O)c3ccc([N+](=O)[O-])cc3C2=O)cc1	-1	61*	7	0	-12	0
COc1ccccc1NC(=S)NCCc1ccccc1	4	14	-17	40*	0	-12
CCOC(=O)c1cc2c(=O)n3ccccc3nc2n(Cc2ccco2)c1=NC(=O)c1ccccc1OCC	-5	38*	-9	3	-18	-21
CCCNC(=O)C1(C)CCCN(Cc2cc(-c3ccccc3)n(C)n2)C1 (centres undefined)	.	.	.	-1	8	.
Cc1ccc2nc(Cl)c(/C=N/Nc3nc(C)cc(C)n3)c(=O)n2c1	3	34	-4	-1	0	-10
CCN(CC(=O)Nc1cc(S(=O)(=O)N2CCCCC2)ccc1Cl)Cc1ccccc1	.	15	27	-1	4	-27
Cc1cc(NC(=O)CCSc2nc(-c3ccco3)cc(C(F)(F)F)n2)no1	-6	10	-9	8	12	-23
Cc1c(C)c2c(OCC(=O)Nc3ccc(CCO)cc3)cc3c(c2oc1=O)CCC(C)(C)O3	12	14	2	2	51*	-3
O=C(c1cc(-c2ccc(Cl)cc2)on1)N1CCc2ccccc2C1	-6	38	2	39*	3	-8
Cc1cc(C)cc(NC(=O)c2cccc(N3C(=O)C4C5C=CC(C5)C4C3=O)c2)c1 (centres undefined)	-10	.	.	0	-23	.
CN(C(=O)COc1cc(=O)n(C)c2ccccc12)c1cccc(Cl)c1	13	19	-5	-1	-17	-16
Cn1nc(C2CC2)cc1NC(=O)C1(C)CCN1C(=O)CCc1ccccc1 (centres undefined)	.	.	.	2	-24	.
Cc1ccc2nc(C(C)O)[nH]c2c1 (centres undefined)	-2	11	45*	2	-18	1
Cn1cc(Cl)cc(C(=O)Nc2ccccc2)c1=O	-5	2	-1	1	-9	2
CCC1Sc2ccc(S(=O)(=O)CCC(=O)Nc3cccc(Br)c3)cc2NC1=O (centres undefined)	-8	6	-28	7	49*	-14
Cc1ccc(-c2csc(C(O)c3ccc(F)c(F)c3)n2)cc1C (centres undefined)	.	.	.	1	-9	.
COc1cc(C(=O)OCC(=O)Nc2ccc(C)cc2)cc(OC)c1OC	12	4	-10	1	-10	-50
O=C(COC(=O)c1ccc([N+](=O)[O-])o1)Nc1ccc2c(c1)OC(F)(F)O2	.	.	.	5	-3	.
COc1cc(/C=C/C(=O)OCC(=O)Nc2ccccc2Sc2ccc(Cl)cc2)ccc1O	-3	34	62*	1	41	28
Cc1[nH]nc(-c2ccc(O)cc2O)c1-c1ccc(Cl)cc1	1	-2	13	7	19	13
SMILES	GPR7 antagonist	OX1R antag-1	CHO parental Ca	TAAR1 agonist	TAAR1 antag	OX1R antag-2
COc1ccc(C(=O)OCC(=O)Nc2sccc2C(N)=O)cc1[N+](=O)[O-]	.	17	-16	29	55*	6
S=C(Nc1ccc(Cl)cc1)NC1CCN(Cc2ccccc2)CC1	10	3	1	50*	21	-11
O=C(Nc1ccc(Br)cn1)c1ccc(Cl)s1	-3	53*	-31	-1	-7	-21
COc1ccc(COc2cc(-c3cccc(OC)c3)nc3ccc(NC(=O)c4ccc(OC)cc4)cc23)cc1	5	21	-7	10	61*	-7
COc1ccccc1Cc1c(C(C)(C)C)nc2c3ccccc3ccn12	.	.	.	2	-10	.
CCn1c(O)c(C=Nc2ccccc2)sc1=S	-1	59*	-14	9	17	-21
CC(=O)C1=C(C)N(Cc2ccc(Br)cc2)C(=S)NC1c1ccc(F)cc1 (centres undefined)	.	.	.	3	2	.
O=C(CSc1ccccc1)NC1CCCCCC1	-3	4	-11	1	-11	-10
NC(=O)C1CCN(Cc2nc3cc(C(F)(F)F)ccc3c(=O)[nH]2)CC1	-7	22	-3	0	-20	-15
CC(C(=O)OCn1nnc2ccccc2c1=O)N1C(=O)c2ccccc2C1=O (centres undefined)	3	10	-4	1	2	-12
CC1(C)CC(C(CC(=O)O)c2ccccc2)CCO1 (centres undefined)	13	-2	-13	2	0	-8
COCCCn1c(N)c(-c2nc3ccccc3n2C)c2nc3ccccc3nc21	-5	22	-12	23	49*	-5
COc1ccc(CCNC(=O)c2cc3c(=O)n4ccccc4nc3n(Cc3ccco3)c2=N)cc1OC	8	28	-2	0	6	-13
Cc1ccc(C)c(C(=O)COC(=O)c2n[nH]c3ccccc23)c1	.	36*	-16	1	41	-14
NC1=C(Br)C(=O)c2ccccc2C1=O	-5	72*	-12	1	-25	-6
COc1ccccc1N(Cc1ccccc1)S(=O)(=O)c1cccc(C(=O)Nc2ccc(C)cn2)c1	.	33	-2	2	50*	0
COc1ccc(-c2nc3ccc(C)cn3c2NCc2ccccc2)cc1SC1CCCCC1	.	18	94*	.	.	77*
O=S(=O)(c1ccc(N2CCN(c3ccc(F)cc3)CC2)cc1)N1CCCC1	8	4	-15	7	3	-8
CCCCNC(=S)N(Cc1ccco1)Cc1cc2cc3c(cc2[nH]c1=O)OCCO3	-3	17	-14	1	-18	-31
